Data taken from ChEMBL document CHEMBL1764999, “In vitro characterization of human peptide transporter hPEPT1 interactions and passive permeation studies of short cationic antimicrobial peptides” (J Med Chem, 2011).
In brackets after ≈: the same amount, converted by molar mass. Square brackets hold non-standard residues; d marks the D form. Peptide text beside a SMILES is read from it. * marks the point of attachment. Phe(4-guanidino) = N=C(N)Nc1ccc(C[C@H](N)C(=O)O)cc1; Bip = N[C@@H](Cc1ccc(-c2ccccc2)cc1)C(=O)O; Dip = N[C@H](C(=O)O)C(c1ccccc1)c1ccccc1; NHBn = c1ccc(CN*)cc1

Columns and labels:
[1] = Apparent permeability of the compound by PAMPA; format: ADME
Staphylococcus aureus [2] = assay: Antibacterial activity against Staphylococcus aureus by micro dilution method; format: functional
Escherichia coli = assay: Antibacterial activity against Escherichia coli by micro dilution method; format: functional
Staphylococcus aureus [3] = assay: Antibacterial activity against methicillin-resistant Staphylococcus aureus by micro dilution method; format: functional
[4] = molecular target: T1, Solute carrier family 15 member 1 (Homo sapiens) (UniProt P46059); assay: Activity of human PEPT1 expressed in Xenopus laevis oocytes assessed as induction of transport-associated flux rate current at 1 mM at -60 mV membrane potential by two-electrode voltage clamp method; format: cell-based; details: Oocyte
T1 sequence (whole entry): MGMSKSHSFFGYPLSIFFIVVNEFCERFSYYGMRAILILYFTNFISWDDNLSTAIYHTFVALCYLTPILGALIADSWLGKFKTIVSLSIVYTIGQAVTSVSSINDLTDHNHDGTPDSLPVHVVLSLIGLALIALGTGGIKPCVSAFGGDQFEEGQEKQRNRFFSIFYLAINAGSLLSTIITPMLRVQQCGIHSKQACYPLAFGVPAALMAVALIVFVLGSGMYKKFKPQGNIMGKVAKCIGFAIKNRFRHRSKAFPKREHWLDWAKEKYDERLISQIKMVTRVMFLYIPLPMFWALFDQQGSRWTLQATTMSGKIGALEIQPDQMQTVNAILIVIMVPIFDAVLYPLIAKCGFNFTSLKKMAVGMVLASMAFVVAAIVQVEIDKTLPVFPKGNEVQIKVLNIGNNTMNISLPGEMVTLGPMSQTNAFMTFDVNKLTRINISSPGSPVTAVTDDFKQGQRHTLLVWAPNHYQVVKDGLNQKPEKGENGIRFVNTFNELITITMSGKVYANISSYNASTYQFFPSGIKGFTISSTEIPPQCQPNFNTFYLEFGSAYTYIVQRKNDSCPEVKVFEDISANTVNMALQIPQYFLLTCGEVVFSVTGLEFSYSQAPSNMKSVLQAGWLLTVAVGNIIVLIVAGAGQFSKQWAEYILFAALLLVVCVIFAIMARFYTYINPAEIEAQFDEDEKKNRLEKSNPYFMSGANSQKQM
In short: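 Oocytes were collagenase-treated (2.5 mg/mL, 70 min) and injected with ~25 ng hPEPT1 cRNA, then held 3-5 days at 17 °C. Superfused at room temperature with MES-buffered Barth's, pH 6.5, clamped at -60 mV. Current is the difference with vs without test peptide, taken 20-30 s after application. Flux in pmol/(s cm²) assumes a 3.80 mm² oocyte surface. Mean of three oocytes.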

[5] = molecular target: T2, Solute carrier family 15 member 1 (Homo sapiens, UniProt P46059); assay: Inhibition of human PEPT1 expressed in Xenopus laevis oocytes assessed as inhibition of glycylsarcosine-induced transport-associated current at -60 mV membrane potential by two-electrode voltage clamp method; format: cell-based, Oocyte
T2 sequence (P46059 whole entry): T1 sequence (whole entry)
In short: (§1)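 The hPEPT1 cRNA-injected oocytes were clamped at -60 mV in Barth's solution with HEPES replaced by MES (pH 6.5), at room temperature. Currents from 1 mM Gly-Sar were recorded with and without test peptide (0.25-1.0 mM) at steady state. Flux used a 3.80 mm² surface. Inhibition is residual current as % of the Gly-Sar current. IC50 was fitted from mean inhibitions by Michaelis-Menten.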

[6] = molecular target: T1, Solute carrier family 15 member 1 (Homo sapiens); assay: Inhibition of human PEPT1 expressed in Xenopus laevis oocytes assessed as effect on glycylsarcosine-induced transport-associated flux rate current at 0.25 to 1 mM at -60 mV membrane potential by two-electrode voltage clamp method; format: cell-based; details: Oocyte; in short: as §1
[7] = molecular target: T1, Solute carrier family 15 member 1 (Homo sapiens); assay: Inhibition of human PEPT1 expressed in Xenopus laevis oocytes assessed as Inhibition of glycylsarcosine-induced transport-associated current at 0.25 to 1 mM at -60 mV membrane potential by two-electrode voltage clamp method; format: cell-based; details: Oocyte; in short: as §1

Row | SMILES | Papp ([1]; read-out: Papp) [×10⁻⁶ cm/s] | MIC (Staphylococcus aureus [2]) [µg/mL] | MIC (Escherichia coli) [µg/mL] | MIC (Staphylococcus aureus [3]) [µg/mL] | Activity [4] [%] | IC50 [5] [mM] | Activity [6] | inhibition [7] [%] | Papp [1] [×10⁻⁶ cm/s]
1 | NCCCC[C@H](NC(=O)[C@H](Cc1ccc(-c2ccccc2)cc1)NC(=O)[C@@H](N)CCCCN)C(=O)NCc1ccccc1 (H-Lys-[Bip]-Lys-NHBn) | 0.26 | 15 (≈ 25.6 µM) | > 150 | 25 (≈ 42.6 µM) |  |  |  |  | 
2 | N=C(N)NCCC[C@H](NC(=O)[C@@H](NC(=O)[C@@H](N)CCCNC(=N)N)C(c1ccccc1)c1ccccc1)C(N)=O (H-Arg-[Dip]-Arg-NH2) | 0.83 | 100 (≈ 181 µM) | > 150 | > 150 |  |  |  |  | 
3 | NC(N)=NCCC[C@H](NC(=O)[C@@H](N)Cc1c[nH]c2ccccc12)C(=O)NCc1ccccc1 (H-Trp-Arg-NHBn) |  |  |  |  | 1.2 |  |  |  | 
4 | N=C(N)NCCC[C@H](NC(=O)[C@H](Cc1ccccc1)NC(=O)[C@@H](N)CCCNC(=N)N)C(=O)NCc1ccccc1 (H-Arg-Phe-Arg-NHBn) | 2.31 | 150 (≈ 265 µM) | > 150 | 75 (≈ 132 µM) |  |  |  |  | 
5 | CC(C)(C)c1cc(C(C)(C)C)c2[nH]c(C(C)(C)C)c(C[C@H](NC(=O)[C@@H](N)CCCNC(=N)N)C(=O)N[C@@H](CCCNC(=N)N)C(=O)NCc3ccccc3)c2c1 |  | 2.5 (≈ 3.23 µM) | 7.5 (≈ 9.69 µM) | 2.5 (≈ 3.23 µM) |  |  |  |  | 
6 | CC(C)(C)c1cc(C(C)(C)C)c2[nH]c(C(C)(C)C)c(C[C@H](N)C(=O)N[C@@H](CCCNC(=N)N)C(N)=O)c2c1 | 0.43 | 15 (≈ 28.4 µM) | > 150 | 15 (≈ 28.4 µM) |  | 0.6 | 34.8 pmol/(s.cm2) | 20.3 | 
7 | N=C(N)NCCC[C@H](NC(=O)[C@@H](NC(=O)[C@@H](N)CCCNC(=N)N)C(c1ccccc1)c1ccccc1)C(=O)NCc1ccccc1 (H-Arg-[Dip]-Arg-NHBn) | 0.42 | 25 (≈ 38.9 µM) | > 150 | 10 (≈ 15.6 µM) |  |  |  |  | 
8 | NS(=O)(=O)c1cc2c(cc1Cl)N=CNS2(=O)=O [CHLOROTHIAZIDE] |  |  |  |  |  |  |  |  | 0.03
9 | N=C(N)NCCC[C@H](NC(=O)[C@@H](N)Cc1c[nH]c2ccccc12)C(=O)O (H-Trp-Arg-OH) |  |  |  |  | 43.5 |  |  |  | 
10 | NC(=O)[C@H](CCCN=C(N)N)NC(=O)[C@H](Cc1c[nH]c2ccccc12)NC(=O)[C@@H](N)CCCN=C(N)N (H-Arg-Trp-Arg-NH2) | 2.37 | > 200 | > 200 |  |  | 2.7 | 61.8 pmol/(s.cm2) | 15.1 | 
11 | NCCCC[C@H](NC(=O)[C@H](Cc1ccc(-c2ccccc2)cc1)NC(=O)[C@@H](N)CCCCN)C(N)=O (H-Lys-[Bip]-Lys-NH2) | 0.06 | > 200 |  |  |  |  |  |  | 
12 | CC(C)(C)NCC(O)c1cc(O)cc(O)c1 (stereo not given) [TERBUTALINE] | 0.4 |  |  |  |  |  |  |  | 
13 | N=C(N)NCCC[C@H](NC(=O)[C@H](Cc1ccc(-c2ccccc2)cc1)NC(=O)[C@@H](N)CCCNC(=N)N)C(=O)NCc1ccccc1 (H-Arg-[Bip]-Arg-NHBn) | 0.01 | 5 (≈ 7.78 µM) | 100 (≈ 156 µM) | 5 (≈ 7.78 µM) |  |  |  |  | 
14 | N=C(N)NCCC[C@H](NC(=O)[C@@H](N)Cc1ccc(-c2ccccc2)cc1)C(=O)O (H-[Bip]-Arg-OH) |  |  |  |  | 10.7 |  |  |  | 
15 | N=C(N)NCCC[C@H](NC(=O)[C@H](Cc1c[nH]c2ccccc12)NC(=O)[C@@H](N)CCCNC(=N)N)C(=O)NCc1ccccc1 (H-Arg-Trp-Arg-NHBn) | 0.77 | 75 (≈ 124 µM) | > 150 | 25 (≈ 41.3 µM) |  |  | 3.8 pmol/(s.cm2) | 87.6 | 
16 | N=C(N)Nc1ccc(C[C@H](NC(=O)[C@H](Cc2ccc(-c3ccccc3)cc2)NC(=O)[C@@H](N)Cc2ccc(NC(=N)N)cc2)C(=O)NCc2ccccc2)cc1 (H-[Phe(4-guanidino)]-[Bip]-[Phe(4-guanidino)]-NHBn) | 0.9 | < 2.5 | 75 (≈ 102 µM) | 5 (≈ 6.77 µM) |  |  |  |  | 
17 | N=C(N)NCCC[C@H](NC(=O)[C@H](Cc1ccc(-c2ccccc2)cc1)NC(=O)[C@@H](N)CCCNC(=N)N)C(N)=O (H-Arg-[Bip]-Arg-NH2) | 0.01 | 200 (≈ 362 µM) |  | 50 (≈ 90.5 µM) |  |  | 56.7 pmol/(s.cm2) | -3.3 | 
18 | CC(C)(C)c1cc(C(C)(C)C)c2[nH]c(C(C)(C)C)c(C[C@H](N)C(=O)N[C@@H](CCCNC(=N)N)C(=O)NCCc3ccccc3)c2c1 | 5.27 | 2.5 (≈ 3.96 µM) | 10 (≈ 15.8 µM) | 2.5 (≈ 3.96 µM) |  |  |  |  | 
19 | N=C(N)NCCC[C@H](NC(=O)[C@@H](N)CCCNC(=N)N)C(=O)N[C@@H](Cc1c[nH]c2ccccc12)C(=O)NCc1ccccc1 (H-Arg-Arg-Trp-NHBn) | 0.96 | 75 (≈ 124 µM) | > 150 | 25 (≈ 41.3 µM) |  |  |  |  | 
20 | N=C(N)NCCC[C@H](N)C(=O)N[C@@H](Cc1ccc(NC(=N)N)cc1)C(=O)N[C@@H](Cc1c[nH]c2ccccc12)C(=O)NCc1ccccc1 (H-Arg-[Phe(4-guanidino)]-Trp-NHBn) | 0.38 | 50 (≈ 76.5 µM) | > 150 | 15 (≈ 22.9 µM) |  |  |  |  | 
21 | COC(=O)[C@H](CCCN=C(N)N)NC(=O)[C@@H](N)Cc1ccc(-c2ccccc2)cc1 (H-[Bip]-Arg-OMe) | 1.06 | 150 (≈ 365 µM) | > 200 |  |  |  | 57.2 pmol/(s.cm2) | 10.4 | 
22 | N=C(N)NCCC[C@H](N)C(=O)N[C@@H](Cc1c[nH]c2ccccc12)C(=O)N[C@@H](Cc1ccc(NC(=N)N)cc1)C(=O)NCc1ccccc1 (H-Arg-Trp-[Phe(4-guanidino)]-NHBn) | 0.47 | 50 (≈ 76.5 µM) | > 150 | 10 (≈ 15.3 µM) |  |  |  |  | 
23 | COCCc1ccc(OCC(O)CNC(C)C)cc1 (stereo not given) [METOPROLOL] | 3.23 |  |  |  |  |  |  |  | 
